Assay results from ChEMBL document CHEMBL2046315, “Design, synthesis and structure-activity relationships of 5-alkylaminolquinolines as a novel series of CRF1 receptor antagonists” (Bioorg Med Chem Lett, 2012).

Columns and labels:
[1] = target: T1, Corticotropin-releasing factor receptor 1 (Homo sapiens, UniProt P34998); assay: Displacement of [125I]-CRF from human CRF1 receptor expressed in HEK293 cells after 2 hrs by scintillation proximity assay; assay type: cell-based
T1 sequence (P34998 whole entry): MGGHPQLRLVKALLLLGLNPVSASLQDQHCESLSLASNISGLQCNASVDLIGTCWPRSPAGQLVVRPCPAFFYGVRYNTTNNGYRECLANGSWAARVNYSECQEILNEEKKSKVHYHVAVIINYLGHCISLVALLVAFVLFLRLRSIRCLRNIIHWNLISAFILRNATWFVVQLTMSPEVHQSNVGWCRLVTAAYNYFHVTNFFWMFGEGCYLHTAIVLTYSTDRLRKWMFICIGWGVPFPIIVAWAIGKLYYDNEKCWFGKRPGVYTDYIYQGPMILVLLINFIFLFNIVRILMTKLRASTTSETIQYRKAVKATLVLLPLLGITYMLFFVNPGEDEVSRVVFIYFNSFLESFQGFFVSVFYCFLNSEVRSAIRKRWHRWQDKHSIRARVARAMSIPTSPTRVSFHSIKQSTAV
Summary of the method: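 Membranes (5 µg/well) with WGA-coated SPA beads and 0.1 nM [125I]-human/rat CRF. Assay buffer is phosphate-buffered saline with 10 mM MgCl2, 2 mM EGTA, 1.5% BSA and protease inhibitors, pH 7.0. Nonspecific binding defined with 0.4 µM sauvagine. Incubated over 2 h at room temperature and counted after centrifugation. Specific binding expressed as % of total; IC50 from concentration-response curve.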

[2] = target: T1, Corticotropin-releasing factor receptor 1; assay: Antagonist activity at human CRF1 receptor expressed in HEK293 cells assessed as inhibition of CRF-stimulated intracellular cAMP accumulation preincubated for 30 mins measured after 30 mins by enzyme immunoassay; assay type: functional, cell-based
Summary of the method: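 Cells seeded at 5 × 10^4/well in DMEM with 0.1% FBS and 1 mM IBMX, pre-incubated 30 min, then test compound added for 30 min at 37 °C. Stimulation with 1 nM human/rat CRF for 30 min at 37 °C, followed by cell lysis. cAMP measured by EIA, basal (no CRF) subtracted, expressed as % of total production. IC50 from concentration-response curve.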

| Compound | IC50 [1] | IC50 [2] |
| --- | --- | --- |
| Cc1cc(C)c(Nc2nc3cccc(N(CC4CC4)CC4CC4)c3cc2C)c(C)c1 | 75 nM |  |
| Cc1cc(C)c(Nc2nc3cccc(N(CC4CC4)C4CCOCC4)c3cc2C)c(C)c1 | 90 nM | 255 nM |
| CCC(CC)Nc1cccc2nc(Oc3c(OC)cc(COC)cc3OC)c(C)cc12 | > 1000 nM |  |
| CCCN(CCC)c1cccc2nc(Nc3c(OC)cc(COC)cc3OC)c(C)cc12 | 472 nM |  |
| CCCC(CCC)Nc1cccc2nc(Nc3c(C)cc(C)cc3C)c(C)nc12 | 197 nM |  |
| CCN(CC)c1cccc2nc(Oc3c(OC)cc(COC)cc3OC)c(C)cc12 | 70 nM | 167 nM |
| CCCN(CCC)c1cccc2nc(Nc3c(C)cc(C)cc3C)c(C)nc12 | 155 nM | 563 nM |
| Cc1cc(C)c(Nc2nc3cccc(N(CC4CCOCC4)CC4CC4)c3cc2C)c(C)c1 | 742 nM |  |
| CCCN(CCC)c1cccc2nc(Nc3c(C)cc(C)cc3C)c(=O)n(C)c12 | 672 nM |  |
| COCc1cc(OC)c(Oc2nc3cccc(N(CC4CCOCC4)CC4CC4)c3cc2C)c(OC)c1 | 762 nM |  |
| COCc1cc(OC)c(Oc2nc3cccc(NC4CCCCC4)c3cc2C)c(OC)c1 | > 1000 nM |  |
| CCN(c1cccc2nc(Oc3c(OC)cc(COC)cc3OC)c(C)cc12)C1CCOCC1 | 323 nM |  |
| CCCN(CCC)c1cccc2nc(N(C)c3c(C)cc(C)cc3C)c(=O)n(C)c12 | > 1000 nM |  |
| CCN(Cc1ccncc1)c1cccc2nc(Oc3c(OC)cc(COC)cc3OC)c(C)cc12 | > 1000 nM |  |
| CCCN(CCC)c1cccc2nc(Oc3c(OC)cc(COC)cc3OC)c(C)cc12 | 138 nM | 163 nM |
| CCCN(CCC)c1cccc2nc(Nc3c(C)cc(C)cc3C)c(C)cc12 | 88 nM | 372 nM |
| CCCN(CCC)c1cccc2nc(Nc3c(C)cc(C)cc3C)c(=O)[nH]c12 | 100 nM | 469 nM |
| CCCN(CCC)c1cccc2nc(Oc3c(C)cc(C)cc3C)c(C)cc12 | 79 nM |  |
| COCc1cc(OC)c(Oc2nc3cccc(N(CC4CC4)C4CCOCC4)c3cc2C)c(OC)c1 | 157 nM |  |
| CCCN(CCC)c1cccc2nc(Nc3c(OC)cc(OC)cc3OC)c(C)cc12 | > 1000 nM |  |
| CCN(CC1CCOCC1)c1cccc2nc(Oc3c(OC)cc(COC)cc3OC)c(C)cc12 | 646 nM |  |
